Source: article PMC8719016 (iScience, 2021)
Peptide text beside a SMILES is read from it.

Columns and labels:
[1] = MBC of β-AMPs with and without 40% human serum; format: cell-based; conditions: MH vs MH with 40% human serum; strain not given
Procedure, shortened: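 Broth microdilution is run in MH with or without human serum, which is added to the cell suspension at twice the final level. Test compound is taken from 256 µg/mL through 2-fold serial dilutions in triplicate, with 5 × 10^5 cells/mL final, for 18–24 h at 37°C. 5 µL per well is plated on LB agar for 18 h at 37°C. MBC is the lowest concentration with zero growth, median of triplicates.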

[2] = tested on: A. baumannii AB5075 knockout or overexpression strains; assay: MIC against knockout or overexpression strains of upregulated genes; format: cell-based, Acinetobacter baumannii; conditions: all the upregulated genes tested (Table S1: fold change MIC 1 for each)
Procedure, shortened: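 Genes for overexpression are cloned via EcoRI/SalI into pMMBEH67 TetR, electroporated into AB5075 and selected on LB with 10 µg/mL tetracycline. […] The MIC is the lowest concentration with no visible growth, by eye, median of triplicates.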

A. baumannii AB5075 = assay: Isolation of resistant mutants by subinhibitory serial passage; format: cell-based, Acinetobacter baumannii; conditions: subinhibitory serial passage in liquid media over two weeks
[3] = tested on: E. coli KS272, HM130 and HM130 with trypsin protease; assay: MBC with and without protease activity; format: cell-based, Escherichia coli; conditions: KS272, HM130, HM130 with 160 ng/mL trypsin protease, MH media
Procedure, shortened: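 E. coli KS272 (parent) and HM130 (cell envelope proteases deleted) are grown overnight at 37°C. Trypsin, where used, is added to the diluted cells at twice the final concentration. Test compound is taken from 256 µg/mL through 2-fold serial dilutions in triplicate, 5 × 10^5 cells/mL final, for 18–24 h at 37°C.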

human red blood cells [4] = assay: Hemolysis; format: cell-based; conditions: 2-fold serial dilutions, compared with 1% Triton X-100 (100%); n = 3
human red blood cells [5] = conditions: ref Edwards et al., 2016; cited from earlier work
Solubility in water = format: physicochemical; conditions: lyophilized peptides resuspended in water at 10 mg/mL

## RGGRLCYCRRRFCVCVGR--- (bicyclic or more) [protegrin-1, reference compound]
[1]
  Loss of activity (MBC) when 40% human serum was added: no change

## CC[C@H](C)[C@H](NC(=O)[C@H](CCCCN)NC(=O)[C@@H](NC(=O)[C@H](CC(N)=O)NC(=O)[C@H](C)NC(=O)[C@H](CCCNC(=N)N)NC(=O)[C@H](CCCNC(=N)N)NC(=O)[C@H](CC(N)=O)NC(=O)[C@H](CCCNC(=N)N)NC(=O)[C@H](CCCNC(=N)N)NC(=O)[C@H](C)NC(=O)[C@@H](NC(=O)[C@H](CO)NC(=O)[C@@H](NC(=O)[C@@H](NC(=O)[C@H](CS)NC(=O)[C@H](CCCCN)NC(=O)[C@@H](N)CCCNC(=N)N)C(C)C)[C@@H](C)CC)C(C)C)[C@@H](C)CC)C(=O)N[C@@H](CC(C)C)C(=O)N[C@@H](CS)C(=O)N[C@@H](CC(N)=O)C(N)=O [Symbah-1] (H-RKCVISVARRNRRANIKILCN-NH2; N-terminus assumed)
[2]
  Effect of gene knockout or overexpression on MIC: no clear effect on MIC
A. baumannii AB5075
  Isolation of resistant mutants: no isolates with improved resistance
[3]
  Change of MBC under each of the conditions tested: ≤ 2 fold
[1]
  Loss of activity (MBC) when 40% human serum was added: 8 fold
Human red blood cells [4]
  Percent hemolysis of serial dilutions: very low hemolysis relative to protegrin-1 and tachyplesin-1

## GSKKPVPIIYCNRRTGKCQRM (disulfide) [Thanatin]
Human red blood cells [5]
  Hemolysis previously reported: very low hemolysis

## RKCVILCAR-NRRA-CVILCR [SBH-19]
Solubility in water
  Solubility in water: insoluble in water
